# Measured values reported in ChEMBL document CHEMBL1121449, “Synthesis and antineoplastic activity of hydroquinone dialdehydes” (J Med Chem, 1980).
# Key:
# Mus musculus [1] = experiment: Tested for change in body weight from onset to termination at dose of 5 mg/kg; format: functional
# Procedure, shortened: (§1)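 Female CD-1 mice inoculated ip with 0.1 mL of 10^7 Sarcoma 180 ascites cells/mL. Drug in 0.9% NaCl with 5% ethanol and Tween 80, serially diluted in saline, given ip once daily for 6 days starting 24 h after implantation. Dose based on mean starting weight. Controls received saline. Weight change recorded from day 0 to day 7, as % change.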
# Mus musculus [2] = experiment: Tested for change in body weight from onset to termination at dose of mg/kg; format: functional; procedure, shortened: as §1
# Mus musculus [3] = experiment: Tested for mean survival time treated animal not surviving 50 days as a percentage at dose of 0.31 mg/kg; format: functional
# Procedure, shortened: (§2)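 Female CD-1 mice, Sarcoma 180 ascites, 0.1 mL of 10^7 cells/mL given ip. Drug in 0.9% NaCl, 5% ethanol, Tween 80, serially diluted with saline. Dosed ip at 0.5 mL daily for 6 days from 24 h post-implant; daily dose based on starting mean weight. T/C is the mean survival of treated mice dying before 50 days vs controls. Survivors are those alive ≥50 days out of those treated.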
# Mus musculus [4] = experiment: Tested for mean survival time treated animal not surviving 50 days as a percentage at dose of 0.63 mg/kg; format: functional; procedure, shortened: as §2
# Mus musculus [5] = experiment: Tested for mean survival time treated animal not surviving 50 days as a percentage at dose of 1.25 mg/kg; format: functional; procedure, shortened: as §2
# Mus musculus [6] = experiment: Tested for mean survival time treated animal not surviving 50 days as a percentage at dose of 10 mg/kg; format: functional; procedure, shortened: as §2
# Mus musculus [7] = experiment: Tested for mean survival time treated animal not surviving 50 days as a percentage at dose of 2.5 mg/kg; format: functional; procedure, shortened: as §2
# Mus musculus [8] = experiment: Tested for mean survival time treated animal not surviving 50 days as a percentage at dose of 5 mg/kg; format: functional; procedure, shortened: as §2
# Mus musculus [9] = experiment: Tested for change in body weight from onset to termination at dose of 0.63 mg/kg; format: functional; procedure, shortened: as §1
# Mus musculus [10] = experiment: Tested for change in body weight from onset to termination at dose of 1.25 mg/kg; format: functional; procedure, shortened: as §1
# Mus musculus [11] = experiment: Tested for change in body weight from onset to termination at dose of 10 mg/kg; format: functional
# Procedure, shortened: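 Tumor-bearing mice were dosed ip once daily for 6 consecutive days from 24 h after ip tumor implantation; saline controls. Each group was weighed on day 7, the day after the last injection, and the change from the implantation day (day 0) was expressed as % body-weight change, used as a toxicity measure.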
# Mus musculus [12] = experiment: Tested for change in body weight from onset to termination at dose of 2.5 mg/kg; format: functional; procedure, shortened: as §1
# Mus musculus [13] = experiment: Tested for number of animal surviving at least 50 days out of 10 animal treated at dose of 1.25 mg/kg; format: functional; procedure, shortened: as §2
# Mus musculus [14] = experiment: Tested for number of animal surviving at least 50 days out of 15 animal treated at dose of 2.5 mg/kg; format: functional; procedure, shortened: as §2
# Mus musculus [15] = experiment: Tested for number of animal surviving at least 50 days out of 15 animal treated at dose of 5 mg/kg; format: functional; procedure, shortened: as §2
# Mus musculus [16] = experiment: Tested for number of animal surviving at least 50 days out of 5 animal treated at dose of 0.31 mg/kg; format: functional; procedure, shortened: as §2
# Mus musculus [17] = experiment: Tested for number of animal surviving at least 50 days out of 5 animal treated at dose of 0.63 mg/kg; format: functional; procedure, shortened: as §2
# Mus musculus [18] = experiment: Tested for number of animal surviving at least 50 days out of 5 animal treated at dose of 10 mg/kg; format: functional; procedure, shortened: as §2
# [19] = Tested for inhibition of growth of sarcoma 180 cells in culture; format: functional, cell-based; conditions: Mus musculus
# Procedure, shortened: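 Sarcoma 180 cells in suspension in Fischer's medium with 10% horse serum and penicillin/streptomycin, seeded at 10^4 cells/mL. Drug added from 10× stocks in 10% Me2SO/PBS, final 1–100 μM. Control cultures contained 1% Me2SO. Triplicate Coulter counts at 24, 48 and 72 h. IC50 read from a plot of inhibition of cell-number increase at 72 h versus concentration.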
compound,measurement,setting,value
O=Cc1ccccc1C=O [ORTHO-PHTHALALDEHYDE],Activity,Mus musculus [1],-2%
same,Activity,Mus musculus [2],15%
same,Activity,Mus musculus [3],121%
same,Activity,Mus musculus [4],193%
same,Activity,Mus musculus [5],176%
same,Activity,Mus musculus [6],43%
same,"Mean survival time, treated vs control (T/C)",Mus musculus [7],154%
same,Activity,Mus musculus [8],99%
same,Activity,Mus musculus [9],5%
same,Activity,Mus musculus [10],4%
same,Activity,Mus musculus [11],-3%
same,Activity,Mus musculus [12],0%
same,Survivors,Mus musculus [13],1
same,Survivors,Mus musculus [14],0
same,Survivors,Mus musculus [15],0
same,Survivors,Mus musculus [16],0
same,Survivors,Mus musculus [17],0
same,Survivors,Mus musculus [18],0
same,IC50,[19],12 µM
